From ChEMBL document CHEMBL1128234, “Isothiocyanate-substituted benzyl ether opioid receptor ligands derived from 6 beta-naltrexol” (J Med Chem, 1995)

Key:
[1] = molecular target: Kappa-type opioid receptor (Cavia porcellus) (UniProt P41144); assay: Irreversible binding affinity at Opioid receptor kappa 1 was evaluated as % of control specific binding remaining protected at concentration of 40 (nM) using [3H]U-69593 radioligand
Procedure, shortened: (§1)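 Diluted guinea pig brain homogenate is exposed to ligand for 60 min at 25 °C; protected samples are first preincubated 15 min at 37 °C with 1 naloxone. Washed samples are diluted in ice-cold Tris pH 7.4, spun at 10000g for 15 min at 4 °C, then resuspended and incubated 15 min at 37 °C, twice. Read-out is standard radioligand binding, expressed as % of recovery-sample specific binding. Test ligands run in triplicate; reference averaged over three assays.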

[2] = molecular target: Mu-type opioid receptor (Cavia porcellus) (UniProt P97266); assay: Irreversible binding affinity at mu-receptor was evaluated as % of control specific binding remaining washed at concentration of 30 (nM) using [3H]DAMGO radioligand
Procedure, shortened: (§2)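 Guinea pig brain homogenate (less cerebellum) in 0.05 M Trizma pH 7.4, diluted 1:60. It was incubated with ligand 60 min at 25 °C, then diluted in ice-cold buffer and centrifuged 10000g. Washed samples were resuspended in buffer, incubated 15 min at 37 °C and recentrifuged. Binding used 1.0 nM [3H]DAMGO for 60 min at 25 °C, with filtration and counting. Nonspecific binding was set with 10 µM naloxone. Triplicates; % specific binding was taken relative to recovery controls.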

[3] = molecular target: Mu-type opioid receptor (Cavia porcellus) (UniProt P97266); assay: Irreversible binding affinity at mu-receptor was evaluated as % of control specific binding remaining protected at concentration of 30 (nM) using [3H]DAMGO radioligand; procedure, shortened: as §1
[4] = molecular target: Kappa-type opioid receptor (Cavia porcellus) (UniProt P41144); assay: Irreversible binding affinity at Opioid receptor kappa 1 was evaluated as % of control specific binding remaining protected at concentration of 20 (nM) using [3H]U-69593 radioligand; procedure, shortened: as §1
[5] = molecular target: Mu-type opioid receptor (Cavia porcellus) (UniProt P97266); assay: Irreversible binding affinity at mu-receptor was evaluated as % of control specific binding remaining protected at concentration of 50 (nM) using [3H]DAMGO radioligand; procedure, shortened: as §1
[6] = molecular target: Kappa-type opioid receptor (Cavia porcellus) (UniProt P41144); assay: Irreversible binding affinity at Opioid receptor kappa 1 was evaluated as % of control specific binding remaining washed at concentration of 40 (nM) using [3H]U-69593 radioligand; procedure, shortened: as §1
[7] = molecular target: Kappa-type opioid receptor (Cavia porcellus) (UniProt P41144); assay: Irreversible binding affinity at Opioid receptor kappa 1 was evaluated as % of control specific binding remaining unwashed at concentration of 20 (nM) using [3H]U-69593 radioligand; procedure, shortened: as §1
[8] = molecular target: Mu-type opioid receptor (Cavia porcellus) (UniProt P97266); assay: Irreversible binding affinity at mu-receptor was evaluated as % of control specific binding remaining unwashed at concentration of 50 (nM) using [3H]DAMGO radioligand; procedure, shortened: as §2
[9] = molecular target: Kappa-type opioid receptor (Cavia porcellus) (UniProt P41144); assay: Irreversible binding affinity at Opioid receptor kappa 1 was evaluated as % of control specific binding remaining washed at concentration of 20 (nM) using [3H]U-69593 radioligand; procedure, shortened: as §1
[10] = molecular target: Kappa-type opioid receptor (Cavia porcellus) (UniProt P41144); assay: Irreversible binding affinity at Opioid receptor kappa 1 was evaluated as % of control specific binding remaining unwashed at concentration of 40 (nM) using [3H]U-69593 radioligand; procedure, shortened: as §1
[11] = molecular target: Kappa-type opioid receptor (Cavia porcellus, UniProt P41144); assay: Inhibitory concentration against Opioid receptor kappa 1 using [3H]- U-69,593 radioligand
Procedure, shortened: (§3)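 Guinea pig brain (minus cerebellum) homogenate in 0.05 M Tris pH 7.4, diluted 1:60 (0.8-1.5 mg protein/ml). Ligand tested in duplicate at nine concentrations; 60 min at 25 °C. Nonspecific binding defined with naloxone. Filtration, ice-cold buffer rinse, scintillation counting.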

[12] = molecular target: Mu-type opioid receptor (Cavia porcellus) (UniProt P97266); assay: Irreversible binding affinity at mu-receptor was evaluated as % of control specific binding remaining washed at concentration of 50 (nM) using [3H]DAMGO radioligand; procedure, shortened: as §2
[13] = molecular target: Opioid receptors; mu/kappa/delta; assay: Inhibitory concentration was determined against Opioid receptors using [3H]- bremazocine radioligand; type: protein assay, Cavia porcellus; procedure, shortened: as §3
Mu-type opioid receptor = Mu-type opioid receptor (Cavia porcellus, UniProt P97266); assay: Inhibitory concentration was determined against Opioid receptor mu 1 using [3H]- DAMGO radioligand; procedure, shortened: as §3
[14] = molecular target: Mu-type opioid receptor (Cavia porcellus) (UniProt P97266); assay: Irreversible binding affinity at mu-receptor was evaluated as % of control specific binding remaining unwashed at concentration of 30 (nM) using [3H]DAMGO radioligand; procedure, shortened: as §2
[15] = Inhibitory concentration was determined against delta-opioid receptor using [3H]- DPDPE radioligand
[16] = molecular target: Mu-type opioid receptor (Cavia porcellus) (UniProt P97266); assay: Irreversible binding affinity at mu-receptor was evaluated as % of control specific binding remaining washed at concentration of 10 (nM) using [3H]DAMGO radioligand Values from 3 separate assays (+/-10%)
[17] = molecular target: Mu-type opioid receptor (Cavia porcellus) (UniProt P97266); assay: Irreversible binding affinity at mu-receptor was evaluated as % of control specific binding remaining protected at concentration of 10 (nM) using [3H]DAMGO radioligand Values from 3 separate assays (+/-10%); procedure, shortened: as §1
[18] = molecular target: Mu-type opioid receptor (Cavia porcellus) (UniProt P97266); assay: Irreversible binding affinity at mu-receptor was evaluated as % of control specific binding remaining unwashed at concentration of 10 (nM) using [3H]-DAMGO radioligand Values from 3 separate assays (+/-10%); procedure, shortened: as §1
[19] = molecular target: Kappa-type opioid receptor (Cavia porcellus) (UniProt P41144); assay: Irreversible binding affinity at Opioid receptor kappa 1 was evaluated as % of control specific binding remaining washed at concentration of 150 (nM) using [3H]U-69593 radioligand; procedure, shortened: as §1
[20] = molecular target: Kappa-type opioid receptor (Cavia porcellus) (UniProt P41144); assay: Irreversible binding affinity at Opioid receptor kappa 1 was evaluated as % of control specific binding remaining protected at concentration of 150 (nM) using [3H]U-69593 radioligand; procedure, shortened: as §1

Kappa-type opioid receptor (Cavia porcellus), sequence (P41144 whole entry): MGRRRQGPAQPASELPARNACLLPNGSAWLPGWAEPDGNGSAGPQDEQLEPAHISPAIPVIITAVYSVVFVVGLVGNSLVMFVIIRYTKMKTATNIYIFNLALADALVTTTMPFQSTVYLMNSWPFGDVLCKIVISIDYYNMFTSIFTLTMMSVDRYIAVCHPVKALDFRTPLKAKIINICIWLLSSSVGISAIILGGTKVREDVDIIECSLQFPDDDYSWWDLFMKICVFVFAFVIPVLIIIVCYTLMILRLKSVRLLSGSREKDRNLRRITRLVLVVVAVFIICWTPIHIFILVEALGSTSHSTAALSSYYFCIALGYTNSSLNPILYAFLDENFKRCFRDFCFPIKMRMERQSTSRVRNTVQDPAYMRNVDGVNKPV
Kappa-type opioid receptor, sequence (P41144 whole entry): as above
Mu-type opioid receptor (Cavia porcellus), sequence (P97266 whole entry): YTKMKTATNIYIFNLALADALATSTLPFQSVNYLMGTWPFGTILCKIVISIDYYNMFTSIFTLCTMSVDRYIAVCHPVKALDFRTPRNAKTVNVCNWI
Mu-type opioid receptor, sequence (P97266 whole entry): as above

Oc1ccc2c3c1O[C@H]1[C@H](OCc4ccc(CN=C=S)cc4)CC[C@@]4(O)C(C2)N(CC2CC2)CCC314 (stereo partly specified)
Control [1]: 64% | Control [2]: 56% | Control [3]: 67% | Control [4]: 95% | Control [5]: 60% | Control [6]: 58% | Control [7]: 61% | Control [8]: 22% | Control [9]: 68% | Control [10]: 32% | IC50 [11]: 7.4 nM | Control [12]: 58% | IC50 [13]: 21 nM | IC50 (Mu-type opioid receptor): 11 nM | Control [14]: 59%

Oc1ccc2c3c1OC1[C@H](OCc4ccccc4)CCC4(O)C(C2)N(CC2CC2)CCC314 (stereo partly specified)
IC50 [15]: 2.9 nM | Control [16]: 100% | Control [17]: 104% | Control [18]: 14%

Oc1ccc2c3c1O[C@H]1[C@H](OCc4ccccc4CN=C=S)CC[C@@]4(O)C(C2)N(CC2CC2)CCC314 (stereo partly specified)
IC50 [11]: 43 nM | IC50 [13]: 69 nM | Control [19]: 35% | IC50 (Mu-type opioid receptor): 20 nM | Control [20]: 45%

Oc1ccc2c3c1O[C@H]1[C@@H](O)CC[C@@]4(O)[C@@H](C2)N(CC2CC2)CC[C@]314
IC50 [11]: 2.6 nM | IC50 (Mu-type opioid receptor): 1.1 nM
